Screening results as filed in PubChem.
NR2E3 ag-1 = agonists of human NR2E3 nuclear receptor. 360,000 compounds, 0.35% hits. Q9Y5X4. inhibition of corepressor binding, % at 3.98 µM. CHO-S Gal4-NCOR/VP16-NR2E3 two-hybrid, luciferase;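 active = inhibition above the mean of all tested compounds plus 3 SD, cut at about 70% in these data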;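 note: 0% = DMSO with NR2E3 transfected cells and 100% = cells lacking NR2E3 construct; higher means lower luciferase signal from less NR2E3 corepressor binding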
Rev-erbA mod = Rev-erb alpha (human) modulation; P20393; Rev-erbα–FITC-DNA binding, fluorescence polarization, 90 min; activity, % at 10 µM; 370,000 compounds, 0.79% hits;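 active = activity above about 14%, limit read from the data; passing the limit was not always enough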;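 note: 0% = DMSO wells with 35 nM protein and 100% = DMSO wells with 750 nM protein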
Target sequence (P20393 whole entry, looked up): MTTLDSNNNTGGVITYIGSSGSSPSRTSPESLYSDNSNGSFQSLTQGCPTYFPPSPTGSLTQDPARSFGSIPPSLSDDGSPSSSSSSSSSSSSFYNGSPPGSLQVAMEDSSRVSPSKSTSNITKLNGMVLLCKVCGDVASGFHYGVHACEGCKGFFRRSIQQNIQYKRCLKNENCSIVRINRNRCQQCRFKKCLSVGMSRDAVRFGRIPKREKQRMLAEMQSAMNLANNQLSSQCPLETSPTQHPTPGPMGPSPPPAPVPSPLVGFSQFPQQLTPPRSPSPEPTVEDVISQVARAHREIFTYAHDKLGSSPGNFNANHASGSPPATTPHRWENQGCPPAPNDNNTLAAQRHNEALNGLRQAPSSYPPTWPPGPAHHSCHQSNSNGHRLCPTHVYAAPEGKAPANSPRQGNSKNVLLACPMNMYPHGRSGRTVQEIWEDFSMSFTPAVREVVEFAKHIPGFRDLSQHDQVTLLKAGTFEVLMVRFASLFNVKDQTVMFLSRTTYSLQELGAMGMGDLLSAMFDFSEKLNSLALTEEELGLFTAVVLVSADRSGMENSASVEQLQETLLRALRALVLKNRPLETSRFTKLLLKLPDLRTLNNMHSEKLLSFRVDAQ
NR2E3 ag-2 = activates human photoreceptor nuclear receptor NR2E3; Q9Y5X4; GST-NR2E3/biotin-RetCOR TR-FRET, 1536-well; inhibition of corepressor binding, % at 4.78 µM; 320,000 compounds, 0.12% hits;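 active = percent inhibition above the cutoff of mean plus 3 SD of all tested compounds, set per screening campaign, cut at about 20% in these data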;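 note: 0% = DMSO wells and 100% = biotin wells as full block of FRET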
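System: GST-tagged NR2E3 plus biotinylated RetCOR corepressor; Buffer or medium: pH 7.5 Tris-based buffer; Probe or stimulus: RetCOR corepressor, biotinylated, 7 nM; Doses: compound at 4.8 µM, single dose; Schedule: 5 h incubation at 4 °C; Technique: time-resolved FRET; Evaluation: percent inhibition of TR-FRET ratio; Replication: one well per compound, singlicate testing.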
rCAG binder = binds r(CAG) RNA repeats. r(CAG) RNA repeat, TO-PRO-1 dye displacement fluorescence. inhibition, % at 3 µM. 370,000 compounds, 1.3% hits. AID 651821;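 active = inhibition above the plate cutoff, the mean of all test compounds on that plate plus 3 SD, cut at about 35% in these data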;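 note: 0% = DMSO alone and 100% = 100 µM mitoxantrone as full dye displacement; higher means more dye released from RNA so lower well fluorescence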
PG9 Ab binder = small molecules binding HIV-1 gp120 antibody PG9; inhibition, % at 6.7 µM; AID 624416; 360,000 compounds, 0.43% hits; TR-FRET gp120-PG9 antibody binding; in the data active = inhibition above about 8.5%
NR2E3 ag confirm = NR2E3 (human) agonism, confirmation; shares compounds with NR2E3 ag-2; cell-free NR2E3 corepressor release, TR-FRET, 5 h; activation (reported as inhibition), % at 3.98 µM; 360 compounds, 39% hits; AID 2379; in the data active = activation above about 20%
PPARg-NCOR2 ctr = PPARg-NCOR2 interaction agonism, NR2E3 counter-screen. shares compounds with NR2E3 ag-2. TR-FRET PPARg-NCOR2 coregulator interaction, biochemical. inhibition, % at 3.98 µM. 360 compounds, 45% hits. AID 504787; in the data active = inhibition above about 20%;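 note: 0% = DMSO vehicle and 100% = wells without protein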
PG9 binder conf = PG9 antibody binding, confirmed; shares compounds with PG9 Ab binder; TR-FRET PG9 antibody binding, biochemical; inhibition, % at 6.7 µM; 1,500 compounds, 90% hits; in the data active = inhibition above about 9%
PGV04 counter = binds control antibody PGV04 in PG9 binder counter-screen. inhibition, % at 6.7 µM. shares compounds with PG9 Ab binder. TR-FRET PGV04 antibody-gp120 binding, biochemical. 1,500 compounds, 95% hits. AID 651604; in the data active = inhibition above about 9.5%
* = called active by the depositor; · = not tested or not shown. Compounds with a hit are over-represented: about 2.6% of the library has one in this group of screens.

SMILES	NR2E3 ag-1	Rev-erbA mod	NR2E3 ag-2	rCAG binder	PG9 Ab binder	NR2E3 ag confirm	PPARg-NCOR2 ctr	PG9 binder conf	PGV04 counter
O=C(O)CCC(=O)N1CCN(c2nc(-c3ccccc3Cl)c3cc(Br)ccc3n2)CC1	-12	-2	24*	9	11*	15	16	16*	23*
CCN(c1ccccc1)S(=O)(=O)c1ccc(C(=O)NCC(=O)Nc2ccc(F)c(F)c2F)cc1	-32	3	·	0	-2	·	·	·	·
O=C(N/N=C/c1ccccn1)c1cc(-c2cccc3ccccc23)n[nH]1	-117	3	2	3	1	·	·	·	·
COc1cccc(C2/C(=C(/O)c3ccc4c(c3)OCO4)C(=O)C(=O)N2CCN2CCOCC2)c1 (stereo not given)	-11	-1	30*	6	21*	29*	27*	31*	37*
COC(=O)COc1ccc(NC(=O)Cn2nc(-c3ccccc3)c3ccccc3c2=O)cc1	1	2	0	3	1	·	·	·	·
Cc1ccc(C)c2nc(SCC(=O)NCc3cccs3)c(C#N)cc12	5	-4	4	-1	1	·	·	·	·
COc1ccccc1/C=C/C(=O)OCC(=O)Nc1nnc(-c2ccccc2)o1	12	-7	·	30	-1	·	·	·	·
O=C(NCCCN1CCCC1=O)c1cc2nc(-c3ccco3)cc(C(F)(F)F)n2n1	-5	5	22*	-2	-1	-10	-5	·	·
COc1cc(OC)c2c(=O)c3c(C(=O)O)c(O)ccc3oc2c1	·	-3	·	5	1	·	·	·	·
COCCCN1C(=O)C(O)=C(C(=O)c2ccc(C)o2)C1c1cccc(Br)c1 (stereo not given)	-32	1	45*	4	19*	20*	20*	20*	26*
O=C(C1=C(O)C(=O)N(CCN2CCOCC2)C1c1ccc(F)cc1)c1cc2ccccc2o1 (stereo not given)	-3	2	27*	11	11*	31*	32*	17*	22*
Cc1cccc(-n2c(=S)[nH]c3c(oc4ccccc43)c2=O)c1	-9	-1	37*	6	16*	35*	25*	7	9.4*
O=S(=O)(Nc1cccnc1)c1ccc(Br)c2ccccc12	14	5	30*	18	15*	17	21*	24*	30*
CSc1nc(Sc2ccccc2Cl)c2ccccc2n1	-2	3	26*	3	9.1*	10	13	17*	22*
CCCCCNC(=O)C(c1cccc2ccccc12)n1c(=O)c(-c2ccccc2)nc2ccccc21 (stereo not given)	·	-4	·	5	0	·	·	·	·
Cc1ccc(C(=O)N/C(=C\c2ccco2)C(=O)NCCN2CCOCC2)cc1C	-5	4	0	0	0	·	·	·	·
CSc1nc(N)nc(SCC(=O)C23CC4CC(CC(C4)C2)C3)c1C#N	-27	7	-1	19	0	·	·	·	·
CC(C)Cc1c2c([nH]c(=S)c1C#N)CCCC2	-5	-4	38*	4	15*	34*	36*	6	6
CCCn1c(N)c(N(CCOC)C(=O)CSc2ccccc2)c(=O)[nH]c1=O	-6	-2	1	0	-3	·	·	·	·
C[C@@H]1CC[C@H](Cc2ccc(-n3cccc3)cc2)N1C(=O)OC(C)(C)C	-31	5	·	0	0	·	·	·	·
C=CCOc1ccc(C2C(C(=O)c3ccc(C)o3)=C(O)C(=O)N2Cc2cccnc2)cc1 (stereo not given)	-1	-4	20*	9	11*	5	5	27*	31*
Cc1cccc(NC(=O)/C=C/c2ccc([N+](=O)[O-])s2)c1	-1	0	1	2	-4	·	·	·	·
O=C(C1=C(O)C(=O)N(CCCN2CCOCC2)C1c1ccccn1)c1cc2ccccc2o1 (stereo not given)	-8	-2	34*	6	15*	16	22*	19*	25*
CCN(CC(=O)NC(C)C)Cc1nc2c(Br)cc(Br)cc2c(=O)[nH]1	-27	5	55*	10	23*	56*	48*	40*	52*
COc1ccc(NC(=O)c2ccc(NC(=O)c3cccnc3)cc2)cc1	-44	-2	·	4	-1	·	·	·	·
SMILES	NR2E3 ag-1	Rev-erbA mod	NR2E3 ag-2	rCAG binder	PG9 Ab binder	NR2E3 ag confirm	PPARg-NCOR2 ctr	PG9 binder conf	PGV04 counter
Cc1cc(C)c(OCC(=O)Nc2ccc3c(c2)OCO3)cc1C	-5	7	29*	-1	18*	12	18	20*	24*
O=C(c1cccs1)N1CCN(c2nc3ccccc3s2)CC1	-47	5	-1	-4	0	·	·	·	·
COc1ccc([C@@H]2C[C@H]3[C@@H](CN2S(=O)(=O)c2ccccc2)C(=O)C[C@@H](c2ccccc2F)N3S(=O)(=O)c2ccc(C)cc2)cc1	-28	2	·	11	-1	·	·	·	·
CCOC(=O)/C(C#N)=C1/C=C(C)NC(c2ccccc2O)=N1	20	1	23*	31	24*	13	10	27*	34*
CS(=O)(=O)N1CCN(c2ccc(Cl)cc2[N+](=O)[O-])CC1	6	4	42*	-3	-1	-1	-6	·	·
O=C(O)c1cc(-c2ccco2)nc2ccc(Br)cc12	-22	-6	34*	28	25*	26*	29*	45*	58*
N#CC(=C=[N-])C1=C(C#N)C(c2ccccc2F)C([n+]2ccccc2)C(O)(C2CC2)N1 (stereo not given)	-14	-3	29*	3	9.1*	-7	3	16*	24*
O=C(C1=C(O)C(=O)N(CCc2ccccc2)C1c1ccncc1)c1cc2ccccc2o1 (stereo not given)	-9	-5	34*	17	19*	31*	31*	30*	40*
C[C@H]1CNC(=O)c2c(C(=O)N3CCN(c4ccccc4)CC3)ncn21	·	3	·	4	0	·	·	·	·
